This note sets out measurements from ChEMBL document CHEMBL3046830, “Isolation and identification of secondary metabolites of Clitocybe nuda responsible for inhibition of zoospore germination of Phytophthora capsici” (2012).

As a reminder, the inhibition is how much of the control response was suppressed.

The structures appear in SMILES notation. Calls of active or inactive are those of the source. The calls are words filed in the database; no cut-off is given here.

What all share (assay type): functional
In experiment [1] the test system is Phytophthora capsici. Briefly: Antimicrobial activity against Phytophthora capsici PCM81 assessed as inhibition of zoospore germination at 500 mg/L at 24 degC for 8 hr. The note with it: for inhibition at 500 µg/mL: PCM81, 8 h. In outline:
(§1)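 P. capsici PCM81 sporangia grown 5 days on 10% V8 agar at 24 °C under a 12 h light–dark cycle. Zoospores released in sterile water for 1 day at 24 °C, then chilled at 4 °C for 1 h. The suspension is mixed 1:1 with the sample in a cavity slide and kept moist; a distilled-water mix is the control. Germination is scored after 8 h at 24 °C, counting 100 spores × 4 replicates, with the experiment run twice and analysed by Duncan's test.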

Experiment [2] deals with Phytophthora capsici. Briefly: Antimicrobial activity against Phytophthora capsici PCM81 assessed as zoospore germination at 100 ppm at 24 degC for 8 hr. In outline:
as §1

Experiment [3] concerns Phytophthora capsici. Briefly: Antimicrobial activity against Phytophthora capsici PCM81 assessed as zoospore germination at 500 ppm at 24 degC for 8 hr. In outline:
as §1

Experiment [4] concerns Phytophthora capsici. The experiment can be described thus: Antimicrobial activity against Phytophthora capsici PCM81 assessed as zoospore germination at 1000 ppm at 24 degC for 8 hr. In outline:
as §1

On to `O=CC1=CC=C(O)OC1`, for which, in the experiment on Phytophthora capsici [1], the inhibition at 500 µg/mL was 86%. Also, the Activity amounted to 77% in the experiment with Phytophthora capsici [2], 14.5% in the experiment on Phytophthora capsici [3] and 0% in the experiment with Phytophthora capsici [4].
As for `O=Cc1c[nH]c2ccccc12` [3-FORMYLINDOLE], the inhibition entry in the experiment on Phytophthora capsici [1] was “Active”. Also, the Activity was 57% with Phytophthora capsici [2], 0% with Phytophthora capsici [3] and 0% in the experiment with Phytophthora capsici [4].
Turning to `COCC1=C(C)C(=O)C=C(OC)C1=O`, the inhibition at 500 µg/mL in the experiment on Phytophthora capsici [1] turned out to be 97%. The Activity with Phytophthora capsici [2] is reported as 65%; with Phytophthora capsici [3], 3%; with Phytophthora capsici [4] it was 0%.
